According to ChEMBL document CHEMBL1123442 (J Med Chem, 1986):
The source made the active and inactive calls. The rule behind the calls is not given here.

Tests used:
HCT-8 = assay: In vitro for cytotoxicity against human colon tumor cells (HCT-8) in culture; format: functional, cell-based
L1210 = assay: In vitro for cytotoxicity against murine leukemia cells (L1210); format: functional, cell-based; settings: Mus musculus
[1] = tested on: Lewis lung carcinoma cell line; assay: Evaluated in vivo for antitumor activity against Lewis lung carcinoma; i denotes Inactive; format: functional, organism-based; settings: Mus musculus
Summary of the method: (§1)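 Mice inoculated intravenously with 10^6 Lewis lung carcinoma cells, then drug intraperitoneally in 0.1 mL 30% v/v ethanol-water on days 5, 9 and 13. D50 (mg/kg per day for 50% ILS) taken from dose-response graph. ILS at optimal dose versus untreated tumor-bearing controls. Survivors counted at 40 days.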

[2] = tested on: Lewis lung carcinoma cell line; assay: In vivo for antitumor activity against Lewis lung carcinoma; format: functional, Mus musculus; summary of the method: as §1
[3] = tested on: Lewis lung carcinoma cell line; assay: Evaluated in vivo for antitumor activity against Lewis lung carcinoma; g denotes ILS of 50% could not be reached at any dose level; format: functional, organism-based; settings: Mus musculus; summary of the method: as §1
P388 [4] = assay: In vivo for antitumor activity against P388 leukemia.; format: functional, Mus musculus
Summary of the method: (§2)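 Mice given 10^6 P388 leukemia cells intraperitoneally, then drug intraperitoneally in 0.1 mL 30% v/v ethanol-water on days 1, 5 and 9. D50 (mg/kg per day giving 50% ILS) read from dose-response graph. ILS at optimal dose versus untreated controls. Long-term survival counted at 30 days.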

P388 [5] = assay: In vivo for antitumor activity against P388 leukemia; format: functional, Mus musculus; summary of the method: as §2
poly[d(A-T)] = assay: Binding constant relative to amsacrine (Δlog K) for DNA binding by ethidium bromide displacement; settings: Bos taurus
[6] = tested on: Lewis lung carcinoma cell line; assay: Evaluated in vivo for antitumor activity against Lewis lung carcinoma; format: functional, Mus musculus; summary of the method: as §1

SMILES	IC50 (HCT-8) [nM]	IC50 (L1210) [nM]	ILSmax [1]	OD [2] [mg/kg]	D50 [3]	OD (P388 [4]) [mg/kg]	D50 (P388 [5]) [mg/kg]	ILSmax (P388 [5]) [%]	Δlog K (poly[d(A-T)])	ILSmax [2] [%]	D50 [6] [mg/kg]
CNc1cc(NS(C)(=O)=O)ccc1Nc1c2ccccc2nc2c(C(=O)NCC(N)=O)cccc12	> 104	3500	inactive	45	ILS of 50% could not be reached	68	45	87	5.57	–	–
CNc1cc(NS(C)(=O)=O)ccc1Nc1c2ccccc2nc2c1ccc1ccccc12	400	189	inactive	20	ILS of 50% could not be reached	45	45	50	7.46	–	–
CNc1cc(NS(C)(=O)=O)ccc1Nc1c2ccccc2nc2cc([N+](=O)[O-])ccc12	140	110	inactive	8.9	ILS of 50% could not be reached	5.9	3	70	6.72	–	–
CNc1cc(NS(C)(=O)=O)ccc1Nc1c2ccccc2nc2cc(NC(=O)OC)ccc12	715	76	inactive	8.9	ILS of 50% could not be reached	13.3	1.5	135	7.21	–	–
COc1cc(NS(C)(=O)=O)ccc1Nc1c2ccccc2nc2ccccc12 [AMSACRINE]	–	–	–	–	ILS of 50% could not be reached	–	–	–	–	–	–
CNc1cc(NS(C)(=O)=O)ccc1Nc1c2ccccc2nc2cc(Br)ccc12	140	38	–	20	ILS of 50% could not be reached	66	5	136	6.99	49	–
CNc1cc(NS(C)(=O)=O)ccc1Nc1c2ccc(Br)cc2nc2c(OC)cccc12	150	41	–	65	–	65	9	174	–	111	40
CNc1cc(NS(C)(=O)=O)ccc1Nc1c2ccccc2nc2cc(F)ccc12	460	94	–	45	–	45	15	157	–	79	20
CNc1cc(NS(C)(=O)=O)ccc1Nc1c2ccccc2nc2c(Cl)cccc12	740	690	–	100	–	100	65	64	–	59	80
CNc1cc(NS(C)(=O)=O)ccc1Nc1c2ccccc2nc2c(C)cccc12	79	53	–	20	–	13.3	3	157	–	139	8.9
CNc1cc(NS(C)(=O)=O)ccc1Nc1c2ccccc2nc2c(C(N)=O)cccc12	2800	560	inactive	30	ILS of 50% could not be reached	45	25	109	6.28	–	–
CNC(=O)c1cccc2c(Nc3ccc(NS(C)(=O)=O)cc3NC)c3ccc(Cl)cc3nc12	1900	110	inactive	30	ILS of 50% could not be reached	45	30	61	6.79	–	–
CNC(=O)c1cccc2c(Nc3ccc(NS(C)(=O)=O)cc3NC)c3cccc(OC)c3nc12	> 1000	320	–	65	ILS of 50% could not be reached	65	30	148	6.92	34	–
CNc1cc(NS(C)(=O)=O)ccc1Nc1c2ccccc2nc2c(C)c(C)ccc12	76	43	–	20	–	13.3	7	148	–	155	10
CNc1ccc2c(Nc3ccc(NS(C)(=O)=O)cc3NC)c3ccccc3nc2c1	810	5.8	inactive	2.6	ILS of 50% could not be reached	2.6	0.2	208	7.53	–	–
CNc1cc(NS(C)(=O)=O)ccc1Nc1c2ccccc2nc2cc(C)ccc12	59	19	–	8.9	ILS of 50% could not be reached	8.9	3.5	88	6.71	41	–
CNc1cc(NS(C)(=O)=O)ccc1Nc1c2ccc(Br)cc2nc2c(C)cccc12	49	21	–	13.3	ILS of 50% could not be reached	13.3	7	122	7.27	34	–
CNc1cc(NS(C)(=O)=O)ccc1Nc1c2ccccc2nc2cc(Cl)ccc12	170	24	–	20	–	30	10	149	–	98	15
CNc1cc(NS(C)(=O)=O)ccc1Nc1c2ccc(F)cc2nc2c(OC)cccc12	370	200	–	65	–	65	20	100	–	85	45
CNc1cc(NS(C)(=O)=O)ccc1Nc1c2cccc(C)c2nc2c(C)cccc12	190	91	–	65	–	45	6	202	–	125	25
CNc1cc(NS(C)(=O)=O)ccc1Nc1c2ccccc2nc2ccc(C)cc12	1700	550	–	100	ILS of 50% could not be reached	100	55	8	5.89	200	–
